The source of these data is PMC11920041 (NPJ Parkinson's Disease, 2025).

As a reminder, the AUC is concentration integrated over time. Low values mean less exposure, high ones more exposure. As usually defined, the Cmax is the maximum level reached in the sampled fluid or tissue. A word on the Tmax: it is the time at which the peak concentration occurs.

The conditions of series [1]: cited from earlier work.
Series [2] concerns small intestinal bacterial overgrowth (SIBO). The note with it: eradication of SIBO in patients with PD; cited from earlier work.
The test system of series [3] is AADC. The note with it: cited from earlier work.
For series [4] the following is noted: mice; cited from earlier work.
Series [5] has as its system tyrDC. The note with it: cited from earlier work.
The conditions of series [6]: administered in combination with carbidopa; cited from earlier work.
The format of series [7] is in vivo. The settings on record: human, plasma, oral, median [interquartile range]; for AUC: up to 3 h. In a few lines:
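Fasting ≥12 h after last meal, dosing from 9:00 a.m.; PD patients on oral levodopa, diagnosed by UK Brain Bank criteria; no concomitant magnesium oxide or prokinetics. Blood via indwelling catheter before and 15–180 min after dose; centrifuged 1000 g, 10 min, 4 °C; plasma stored −80 °C; HPLC-ECD. Cmax and Tmax taken from the curve; AUC to 3 h by linear trapezoidal rule.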

For series [8] the following is noted: concomitant use in patients with PD; cited from earlier work.
The mark [9] stands for this setting: female, female patients, n = 12.

Read-outs that look alike come from different tables or passages of the source.

Consider `[O]=[Mg]` [magnesium oxide], for which the “effect of concomitant use on bioavailability of levodopa” value in series [1] is on record as “may reduce”.
In the case of `CO[C@H]1/C=C/O[C@@]2(C)Oc3c(C)c(O)c4c(O)c(c5c(nc6cc(C)ccn65)c4c3C2=O)NC(=O)/C(C)=C\C=C\[C@H](C)[C@H](O)[C@@H](C)[C@@H](O)[C@@H](C)[C@H](OC(C)=O)[C@@H]1C` [rifaximin], in series [2], the “effect on motor fluctuations” value is “improves motor fluctuations”.
Consider `N[C@@](CF)(Cc1ccc(O)cc1)C(=O)O` [AFMT, (S)-α-fluoromethyltyrosine], for which the “effect on AADC” value in series [3] was “without affecting AADC”. Also, the “effect of concomitant use on levodopa Cmax” value in series [4] is “increased”. Moreover, in series [5], the “inhibition of tyrDC-mediated levodopa decarboxylation” value is recorded as “selective inhibitor”.
On to `N[C@@H](Cc1ccc(O)c(O)c1)C(=O)O` [levodopa], for which the half-life entry in series [6] is reported as “approximately 90 min”. In series [7] (setting [9]), the AUC is 12.7 µM·h and the concentration peaked (Cmax) at 10.4 µM. For the same molecule, in series [7] (low levodopa Cmax group (< 9 μmol/L), n = 11), the Tmax was 45 min. In addition, in series [7] (male, male patients, n = 9), the AUC amounted to 6.95 µM·h, the Cmax came out at 4.88 µM and the Tmax is 45 min.
As to `COc1ccc2nc([S@@+]([O-])Cc3ncc(C)c(OC)c3C)[nH]c2c1` [esomeprazole], in series [8], the “effect on levels of carbidopa in the plasma” value is “without affecting” and the “effect on levels of levodopa in the plasma” value is “reduced”.
